Published values collected from several papers.
Each line is one published result; the experiments were not run side by side.
Target: Tyrosine-protein kinase Fes/Fps (FES, Homo sapiens, UniProt P07332)

CCCS(=O)(=O)Nc1ccc(F)c(C(=O)c2c[nH]c3ncc(-c4ccc(Cl)cc4)cc23)c1F  inhibition (enzyme activity, inhibitor; 1 µM): < 20%
CNCc1ccc(-c2cc(-c3nc(-c4ccc(S(=O)(=O)C(C)C)cc4)cnc3N)on2)cc1  inhibition (enzyme activity, inhibitor; 0.4 µM): 0%
CNc1cc(Oc2cc(C(=O)Nc3cc(N4CCN(C)CC4)cc(C(F)(F)F)c3)ccc2C)ncn1  inhibition (target engagement in cells, inhibitor, chemoproteomics; Huh-7; 1 µM): -21.4%
O=c1nc(-c2ccccn2)sc2ccccc12  remaining binding (cell-free assay, competition with immobilised ligand; 1 µM): 100%
Cc1cc(NC(=O)c2cccc3cc(-c4cccc5[nH]nc(N)c45)ccc23)ccc1F  activity vs control (enzyme activity, inhibitor; 0.1 µM): 97%
Cc1ccc(NC(=O)c2ccc(C)c(C(F)(F)F)c2)cc1C#Cc1nn(C2CCC(O)CC2)c2ncnc(N)c12 (centres unmarked)  remaining signal (cell-free assay; 10 µM): 34%
O=C(Nc1cnn(-c2csc(C(=O)NC3COC3)c2)c1)Nc1c(F)cccc1Cl  remaining activity (enzyme activity, inhibitor; 5 µM): 87.8%
CC1=C(C#N)[C@@H](c2ccc3[nH]nc(C)c3c2)C(C#N)=C(c2ccc(Cl)cc2)N1  remaining binding (cell-free assay, competition with immobilised ligand; 1 µM): 100%
N#CCCc1ccc2c(c1)-c1[nH]c3ccc([N+](=O)[O-])cc3c1CC(=O)N2  remaining signal (cell-free assay; 0.5 µM): 37.9%
CN1CC(Oc2cnc(C#N)cc2-c2ccn3nc(NC(=O)C4CC4)cc3c2)C1  inhibition (enzyme activity, inhibitor; 1 µM): 8%
O=C(O)[C@@H]1[C@@H](Cn2nnc3ccccc3c2=O)CC[C@H]1C(=O)c1ccc(OCCC2CCOCC2)cc1  remaining binding (cell-free assay, competition with immobilised ligand; 1 µM): 100%
Nc1ncnc2occ(-c3ccc(NC(=O)Nc4cc(C(F)(F)F)ccc4F)cc3)c12  remaining signal (cell-free assay, inhibitor; 20 µM): 4.1%
O=C1Nc2ccc(Cl)cc2C1=Cc1cc(Cl)c(O)c(Cl)c1  remaining signal (cell-free assay; 0.5 µM): 93.7%
CCN(CC)c1ccc(C2=NNC(=O)CC2C)cc1[N+](=O)[O-] (centres unmarked)  remaining activity (enzyme activity, inhibitor; 10 µM): 103%
CN([C@@H]1CCc2c(CC(=O)O)c3cc(S(C)(=O)=O)ccc3n2C1)S(=O)(=O)c1ccc(F)cc1  remaining binding (cell-free assay, competition with immobilised ligand; 1 µM): 92%
COc1cc2ncnc(Nc3ccc(Oc4ccccc4)c(C)c3C)c2cc1OC  inhibition (enzyme activity, inhibitor; 1 µM): 7%
C[C@@H]1CN(c2cc(-c3n[nH]c4ccc(OC5(C)CC5)cc34)ncn2)C[C@H](C)O1  remaining binding (cell-free assay, competition with immobilised ligand; 0.1 µM): 87%
CCCOc1ccc(OC)c(F)c1C(=O)c1ccc(C(=O)N[C@@H]2CNC[C@H]2NC(=O)c2ccc3[nH]ncc3c2)cc1  remaining activity (enzyme activity, inhibitor; 10 µM): 79%
Cc1cnc(NC2CCOCC2)nc1-n1cnc(C(=O)NC(CN)c2cc(F)cc(Cl)c2)c1 (centres unmarked)  remaining activity (enzyme activity, inhibitor, radiometric; 1 µM): 102%
COc1ccc2c(O[C@@H]3C[C@H]4C(=O)N[C@]5(C(=O)O)CC5/C=C\CCCCC[C@H](NC(=O)OC5CCCC5)C(=O)N4C3)cc(-c3csc(NC(=O)C(C)C)n3)nc2c1C (some centres unmarked)  remaining binding (cell-free assay, competition with immobilised ligand; 1 µM): 100%
O=c1cc(-c2cccc3c2Sc2ccccc2S3)oc(N2CCOCC2)c1  remaining activity (enzyme activity, inhibitor; 0.5 µM): 104%
CC(C)(C)c1nc(-c2cccc(NS(=O)(=O)c3c(F)cccc3F)c2F)c(-c2ccnc(N)n2)s1  remaining activity (enzyme activity, inhibitor, radiometric; 1 µM): 88%
COc1cc(Cl)c(C(=O)N[C@@H](CN[C@H]2CC[C@@H](N)CC2)Cc2ccc(C#N)cc2)cc1-c1ccc(CN[C@H](C)c2ccc(C)cc2)o1  remaining activity (enzyme activity, inhibitor; 1 µM): 94%
